Test results: ChEMBL document CHEMBL3232746, “Diamidine compounds for selective inhibition of protein arginine methyltransferase 1” (J Med Chem, 2014)
pIC50: −log10 of the molar value. Active and inactive are the calls of the source. The rule behind the calls is not given here.

Legend:
[1] = target: Protein arginine N-methyltransferase 6 (Homo sapiens, UniProt Q96LA8); assay: Inhibition of His6x-tagged PRMT6 (unknown origin) using [3H]SAM and histone H3.1 as substrate at 20 uM after 1 hr by P81 filter binding assay
Method in brief: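 P81 filter-binding assay with 1 μM histone H3.1 as acceptor and 0.5 μM [3H]SAM in 50 mM HEPES pH 8.0, 50 mM NaCl, 1 mM EDTA, 0.5 mM DTT; enzyme, SAM and inhibitor preincubated 5 min, then substrate added; 1 h at 30 °C; methylation by scintillation counting.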

[2] = target: T1, Histone-arginine methyltransferase CARM1 (Homo sapiens, UniProt Q86X55); assay: Inhibition of GST-tagged CARM1 (unknown origin) using [3H]SAM and histone H3.1 as substrate at 20 uM after 1 hr by P81 filter binding assay
T1 sequence (Q86X55 whole entry): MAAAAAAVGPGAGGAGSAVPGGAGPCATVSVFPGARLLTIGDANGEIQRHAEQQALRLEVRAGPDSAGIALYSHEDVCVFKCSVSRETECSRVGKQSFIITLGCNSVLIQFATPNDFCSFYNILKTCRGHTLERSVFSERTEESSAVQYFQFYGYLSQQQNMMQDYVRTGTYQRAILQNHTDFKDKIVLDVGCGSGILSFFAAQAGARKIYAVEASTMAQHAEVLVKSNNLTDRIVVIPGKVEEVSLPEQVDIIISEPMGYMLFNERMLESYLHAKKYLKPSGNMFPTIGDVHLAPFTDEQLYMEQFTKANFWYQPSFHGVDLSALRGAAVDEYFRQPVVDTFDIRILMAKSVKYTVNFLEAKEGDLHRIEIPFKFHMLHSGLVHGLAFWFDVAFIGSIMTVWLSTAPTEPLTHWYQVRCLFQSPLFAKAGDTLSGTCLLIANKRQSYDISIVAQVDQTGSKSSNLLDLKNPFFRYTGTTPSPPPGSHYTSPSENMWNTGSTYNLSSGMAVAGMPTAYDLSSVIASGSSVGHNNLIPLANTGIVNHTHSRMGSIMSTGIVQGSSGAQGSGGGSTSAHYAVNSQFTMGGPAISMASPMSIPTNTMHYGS

[3] = target: T2, Protein arginine N-methyltransferase 1 (Homo sapiens, UniProt Q99873); assay: Inhibition of His6x-tagged recombinant PRMT1 (unknown origin) expressed in Escherichia coli BL21(DE3) using [3H]SAM and histone H4 (1 to 20) as substrate after 8 mins by P81 filter binding assay
Target sequence in this assay (Q99873 whole entry): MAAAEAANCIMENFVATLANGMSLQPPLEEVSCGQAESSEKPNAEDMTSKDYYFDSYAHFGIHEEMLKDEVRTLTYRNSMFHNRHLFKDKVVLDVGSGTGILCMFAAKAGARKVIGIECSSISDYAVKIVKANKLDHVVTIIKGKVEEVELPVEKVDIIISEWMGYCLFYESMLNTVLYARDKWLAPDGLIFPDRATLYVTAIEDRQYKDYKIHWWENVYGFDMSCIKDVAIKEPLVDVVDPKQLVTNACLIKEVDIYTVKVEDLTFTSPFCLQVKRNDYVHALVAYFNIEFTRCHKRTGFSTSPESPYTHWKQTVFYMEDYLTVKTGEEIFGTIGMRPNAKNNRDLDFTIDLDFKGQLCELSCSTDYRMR

[4] = target: T3, Protein arginine N-methyltransferase 5 (Homo sapiens, UniProt O14744); assay: Inhibition of HA-tagged recombinant PRMT5 (unknown origin) expressed in HEK293T cells using [3H]SAM and histone H4 (1 to 20) as substrate after 8 mins by P81 filter binding assay; set-up: species or system HEK-293T
Method in brief: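 HA-PRMT5 from HEK293T co-transfected with PRMT5 and WDR77 plasmids, HA-bead purified; 0.04 μM enzyme, 0.5 μM [3H]SAM, 1 μM H4(1–20) in HEPES pH 8.0 buffer; inhibitor preincubated with enzyme and SAM 5 min before peptide start; 8 min at 30 °C; P81 disks washed in NaHCO3 pH 9.0, scintillation counted; IC50 over varied inhibitor concentrations.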

[5] = target: T2, Protein arginine N-methyltransferase 1; assay: Inhibition of His6x-tagged recombinant PRMT1 (unknown origin) expressed in Escherichia coli BL21(DE3) using [3H]SAM and histone H4 (1 to 20) as substrate at 20 uM after 8 mins by P81 filter binding assay
Method in brief: (§1)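 Enzyme 0.04 μM (His-PRMT1 purified on Ni-NTA, or HA-PRMT5 co-expressed with WDR77 in 293T and purified on HA beads). Assay used 0.5 μM [3H]SAM and 1 μM H4(1–20) in 50 mM HEPES pH 8.0, 50 mM NaCl, 1 mM EDTA, 0.5 mM DTT. Preincubation 5 min at room temperature, then 8 min at 30 °C. P81 filter binding with scintillation counting. Compared with no-inhibitor control.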
Target sequence in this assay (Q99873 whole entry, looked up): as the sequence (Q99873 whole entry) above

[6] = target: T3, Protein arginine N-methyltransferase 5; assay: Inhibition of HA-tagged recombinant PRMT5 (unknown origin) expressed in HEK293T cells using [3H]SAM and histone H4 (1 to 20) as substrate at 20 uM after 8 mins by P81 filter binding assay; method in brief: as §1
MOLM-13 = assay: Antiproliferative activity against human MOLM13 cells with MLL-AF9 translocation assessed as cell viability at 20 uM measured everyday for 3 days by CellTiter-Glo assay; assay type: functional, cell-based
Method in brief: (§2)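 RPMI + 10% FBS culture; 1000–1500 cells seeded per well; 20 μM compound or matching DMSO volume added; CellTiter-Glo luminescence read at 0, 24, 48, 72 h after treatment; viability expressed as percent of viable cells relative to DMSO-treated control.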

HEL = assay: Antiproliferative activity against human HEL cells harboring JAK2 V617F mutant assessed as cell viability at 20 uM measured everyday for 3 days by CellTiter-Glo assay; assay type: functional, cell-based; method in brief: as §2
Jurkat = assay: Antiproliferative activity against human Jurkat cells assessed as cell viability at 20 uM measured everyday for 3 days by CellTiter-Glo assay; assay type: functional, cell-based; method in brief: as §2
CMY = assay: Antiproliferative activity against human CMY cells harboring trisomy 21 assessed as cell viability at 20 uM measured everyday for 3 days by CellTiter-Glo assay; assay type: functional, cell-based; method in brief: as §2
[7] = target: T2, Protein arginine N-methyltransferase 1; assay: Inhibition of His6x-tagged recombinant PRMT1 (unknown origin) expressed in Escherichia coli BL21(DE3) using fluorescein-labeled histone H4 (1 to 20) as substrate at 10 to 50 uM after 8 mins by competitive fluorescence anisotropy binding assay
Method in brief: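 0.2 μM fluorescein-labelled H4(1–20) and 2 μM PRMT1 in P81 assay buffer (HEPES pH 8.0); inhibitor titrated in until signal plateaued; anisotropy read at excitation 498 nm, emission 524 nm.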
Target sequence in this assay (Q99873 whole entry, looked up): as the sequence (Q99873 whole entry) above

Homo sapiens = organism: Homo sapiens; assay: Antiproliferative activity against human CHRF-288-11 cells harboring trisomy 21 assessed as cell viability at 20 uM measured everyday for 3 days by CellTiter-Glo assay; assay type: functional, cell-based; method in brief: as §2
[8] = target: T2, Protein arginine N-methyltransferase 1; assay: Competitive inhibition of His6x-tagged recombinant PRMT1 (unknown origin) expressed in Escherichia coli BL21(DE3) using [3H]SAM and histone H4 (1 to 20) as substrate by double reciprocal plot analysis
Method in brief: (§3)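 Radiometric P81 filter-binding kinetics in 50 mM HEPES pH 8.0, 50 mM NaCl, 1 mM EDTA, 0.5 mM DTT, 30 °C; inhibitor at 0, 10, 20, 30, 40 μM; initial velocities with H4-20 varied at 3 μM [3H]SAM, or [3H]SAM varied at 15 μM H4-20; Michaelis–Menten and double-reciprocal analysis giving Kis and Kii.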
Target sequence in this assay (Q99873 whole entry, looked up): as the sequence (Q99873 whole entry) above

[9] = target: T2, Protein arginine N-methyltransferase 1; assay: Inhibition of PRMT1 in human 293T cells assessed as reduction of GFP-ALY methylation by Western blot analysis; assay type: cell-based
Method in brief: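 GFP-ALY stably expressing 293T cells in DMEM + 10% FBS, treated 15 h with 20 μM compound; lysed on ice in NP-40 buffer; GFP-ALY pulled down on GFP antibody beads; SDS-PAGE and Western blot with ASYM24 methylarginine antibody, equal GFP-ALY loading.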
Target sequence in this assay (Q99873 whole entry, looked up): as the sequence (Q99873 whole entry) above

HL-60 = assay: Antiproliferative activity against human HL60 cells with PML-RAR alpha translocation assessed as cell viability at 20 uM measured everyday for 3 days by CellTiter-Glo assay; assay type: functional, cell-based; method in brief: as §2
[10] = target: T2, Protein arginine N-methyltransferase 1; assay: Uncompetitive inhibition of His6x-tagged recombinant PRMT1 (unknown origin) expressed in Escherichia coli BL21(DE3) using [3H]SAM and histone H4 (1 to 20) as substrate by double reciprocal plot analysis; method in brief: as §3
Target sequence in this assay (Q99873 whole entry, looked up): as the sequence (Q99873 whole entry) above

T3 sequence (O14744 whole entry): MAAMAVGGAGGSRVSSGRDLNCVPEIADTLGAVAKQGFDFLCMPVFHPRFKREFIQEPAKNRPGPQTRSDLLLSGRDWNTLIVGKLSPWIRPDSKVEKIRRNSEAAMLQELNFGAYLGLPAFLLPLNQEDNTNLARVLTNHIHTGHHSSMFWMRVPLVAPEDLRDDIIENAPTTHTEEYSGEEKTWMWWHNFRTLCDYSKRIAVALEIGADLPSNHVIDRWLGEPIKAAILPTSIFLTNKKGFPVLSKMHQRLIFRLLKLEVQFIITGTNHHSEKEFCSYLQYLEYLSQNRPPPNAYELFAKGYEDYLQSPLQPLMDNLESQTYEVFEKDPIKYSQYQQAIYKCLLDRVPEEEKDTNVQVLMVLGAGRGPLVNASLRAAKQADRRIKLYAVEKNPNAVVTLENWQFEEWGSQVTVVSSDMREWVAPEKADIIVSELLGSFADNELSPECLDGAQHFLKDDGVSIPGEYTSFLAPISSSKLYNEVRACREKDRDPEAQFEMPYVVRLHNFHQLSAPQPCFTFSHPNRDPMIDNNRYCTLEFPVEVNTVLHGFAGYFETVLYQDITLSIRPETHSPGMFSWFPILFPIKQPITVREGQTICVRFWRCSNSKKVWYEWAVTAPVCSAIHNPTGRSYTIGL
Protein arginine N-methyltransferase 6, sequence (Q96LA8 whole entry): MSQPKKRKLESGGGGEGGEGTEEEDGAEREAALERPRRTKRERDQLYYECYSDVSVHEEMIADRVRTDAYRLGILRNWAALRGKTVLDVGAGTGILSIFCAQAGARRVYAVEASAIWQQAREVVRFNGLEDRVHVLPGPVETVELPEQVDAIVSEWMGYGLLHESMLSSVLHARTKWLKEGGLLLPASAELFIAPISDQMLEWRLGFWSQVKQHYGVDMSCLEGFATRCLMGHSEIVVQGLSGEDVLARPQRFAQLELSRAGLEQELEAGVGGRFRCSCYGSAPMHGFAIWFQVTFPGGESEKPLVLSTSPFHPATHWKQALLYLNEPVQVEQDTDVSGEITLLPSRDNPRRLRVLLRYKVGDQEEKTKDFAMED

Q: How did the pIC50 [1] turn out when `N=C(N)c1ccc(-c2ccc(-c3ccc(C(=N)N)nc3)o2)cc1` was run?
A: The pIC50 was 3.68.

Q: What about the pIC50 [2] of the same molecule?
A: The pIC50 was < 3.40.

Q: What about the pIC50 [3] of the same molecule?
A: Its pIC50 is 5.14.

Q: What about the pIC50 [4] of the same molecule?
A: Its pIC50 is 3.73.

Q: How did the inhibition [5] turn out when `N=C(N)c1ccc(-c2ccc(-c3ccc(C(=N)N)c(F)c3)o2)cc1F` was run?
A: The inhibition was “Active”.

Q: What about the inhibition [6] of the same molecule?
A: The inhibition was “Active”.

Q: How did the inhibition [5] turn out when `N=C(N)c1ccc(-c2ccc(-c3ccc(OCCCCCCCCOc4ccc(-c5ccc(-c6ccc(C(=N)N)cc6)o5)cc4)cc3)o2)cc1` was run?
A: Its inhibition is > 85%.

Q: What about the inhibition [6] of the same molecule?
A: Its inhibition is > 85%.

Q: `N=C(N)c1ccc(-c2ccc(-c3ccc(C(=N)N)cc3)o2)cc1` [FURAMIDINE] was tested. Which pIC50 [1] did it give?
A: Its pIC50 is 3.55.

Q: What about the inhibition (MOLM-13) of the same molecule?
A: Its inhibition is “Active”.

Q: And the inhibition (HEL)?
A: Its inhibition is “inactive”.

Q: And the pIC50 [2]?
A: Its pIC50 is < 3.40.

Q: And the inhibition (Jurkat)?
A: The inhibition was “Active”.

Q: What about the inhibition [5] of the same molecule?
A: Its inhibition is > 75%.

Q: What about the inhibition (CMY) of the same molecule?
A: Its inhibition is “Active”.

Q: What about the pIC50 [3] of the same molecule?
A: Its pIC50 is 5.03.

Q: What about the inhibition [7] of the same molecule?
A: The inhibition was “Active”.

Q: And the inhibition (Homo sapiens)?
A: Its inhibition is “Active”.

Q: And the inhibition [6]?
A: The inhibition was 11%.

Q: And the Kis [8]?
A: Its Kis is 2.6 µM.

Q: What about the pIC50 [4] of the same molecule?
A: Its pIC50 is 3.78.

Q: And the inhibition [9]?
A: The inhibition was “Active”.

Q: What about the inhibition (HL-60) of the same molecule?
A: The inhibition was “Active”.

Q: What about the Kii [10] of the same molecule?
A: Its Kii is 26 µM.

Q: With `N=C(N)c1ccc(/C=C/c2ccc(C(=N)N)cc2)cc1` [STILBAMIDINE] as the molecule, how does the pIC50 [1] read?
A: Its pIC50 is 3.76.

Q: What about the pIC50 [2] of the same molecule?
A: The pIC50 was 3.40.

Q: And the pIC50 [4]?
A: Its pIC50 is 4.36.
